# Test results as given in ChEMBL document CHEMBL4725388, “Characterization of Aminobenzylphenols as Protein Disulfide Isomerase Inhibitors in Glioblastoma Cell Lines” (J Med Chem, 2020).
# The source made the active and inactive calls. No cut-off for these calls is given here.
# Legend:
# [1] = biological target: T1, Protein disulfide-isomerase (Homo sapiens, UniProt P07237); assay: (§1) Inhibition of N-(4-(5,5-Difluoro-1,3,7,9-tetramethyl-5H-4(Gamma4),5(Gamma4)-dipyrrolo[1,2-c:2',1'-f][1,3,2]diazaborinin-10-yl))-N-(2-(4-((6-hydroxybenzo[d]-[1,3]dioxol-5-yl)(piperidin-1-yl)methyl)benzamido)ethyl)-benzamide binding to PDIA1 in human U-87 MG cell lysates measured after 24 hrs by PAGE analysis; assay type: subcellular
# Target sequence in this assay (P07237 18-508 limits assumed): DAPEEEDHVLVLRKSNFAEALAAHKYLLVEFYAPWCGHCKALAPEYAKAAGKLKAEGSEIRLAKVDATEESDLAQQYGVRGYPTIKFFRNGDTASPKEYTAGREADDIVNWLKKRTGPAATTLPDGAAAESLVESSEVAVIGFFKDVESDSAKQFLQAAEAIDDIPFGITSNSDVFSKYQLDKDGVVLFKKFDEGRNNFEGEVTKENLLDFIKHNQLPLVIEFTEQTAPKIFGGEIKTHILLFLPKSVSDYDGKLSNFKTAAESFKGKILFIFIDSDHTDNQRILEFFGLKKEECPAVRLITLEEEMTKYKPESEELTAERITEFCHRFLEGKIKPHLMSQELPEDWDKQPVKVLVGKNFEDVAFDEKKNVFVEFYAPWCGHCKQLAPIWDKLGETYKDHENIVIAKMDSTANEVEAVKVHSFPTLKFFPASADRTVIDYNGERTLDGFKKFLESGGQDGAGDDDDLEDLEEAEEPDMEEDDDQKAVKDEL
# [2] = biological target: T1, Protein disulfide-isomerase; assay: Inhibition of recombinant human wild-type N-terminal His-tagged PDIA1 expressed in Escherichia coli strain BL21(DE3) using bovine insulin as substrate preincubated for 1 hr followed by substrate addition
# Summary of the method: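 IC50 from dose-response curves; PDI reductase assay for enzyme, MTT in U-87 MG cells for cytotoxicity; mean ± SD of at least three independent experiments.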
# Target sequence in this assay (P07237 whole entry): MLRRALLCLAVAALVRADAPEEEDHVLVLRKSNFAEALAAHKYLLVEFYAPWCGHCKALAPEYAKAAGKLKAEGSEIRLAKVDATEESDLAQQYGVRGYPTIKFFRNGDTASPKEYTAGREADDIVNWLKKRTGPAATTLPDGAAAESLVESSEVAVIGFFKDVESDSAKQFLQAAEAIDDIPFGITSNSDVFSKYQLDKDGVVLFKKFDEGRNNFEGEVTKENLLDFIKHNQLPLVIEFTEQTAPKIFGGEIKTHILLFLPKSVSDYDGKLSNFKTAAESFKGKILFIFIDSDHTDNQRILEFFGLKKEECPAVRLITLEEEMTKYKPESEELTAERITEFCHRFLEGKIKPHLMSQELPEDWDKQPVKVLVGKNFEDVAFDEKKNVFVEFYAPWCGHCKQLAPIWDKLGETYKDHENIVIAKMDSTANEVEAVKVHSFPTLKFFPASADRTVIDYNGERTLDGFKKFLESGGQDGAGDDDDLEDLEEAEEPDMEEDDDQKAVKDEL
# [3] = biological target: T2, Protein disulfide-isomerase A2 (Homo sapiens, UniProt Q13087); assay: as §1, with “recombinant PDIA2 (unknown origin)” for “PDIA1 in human U-87 MG cell lysates”
# T2 sequence (Q13087 whole entry): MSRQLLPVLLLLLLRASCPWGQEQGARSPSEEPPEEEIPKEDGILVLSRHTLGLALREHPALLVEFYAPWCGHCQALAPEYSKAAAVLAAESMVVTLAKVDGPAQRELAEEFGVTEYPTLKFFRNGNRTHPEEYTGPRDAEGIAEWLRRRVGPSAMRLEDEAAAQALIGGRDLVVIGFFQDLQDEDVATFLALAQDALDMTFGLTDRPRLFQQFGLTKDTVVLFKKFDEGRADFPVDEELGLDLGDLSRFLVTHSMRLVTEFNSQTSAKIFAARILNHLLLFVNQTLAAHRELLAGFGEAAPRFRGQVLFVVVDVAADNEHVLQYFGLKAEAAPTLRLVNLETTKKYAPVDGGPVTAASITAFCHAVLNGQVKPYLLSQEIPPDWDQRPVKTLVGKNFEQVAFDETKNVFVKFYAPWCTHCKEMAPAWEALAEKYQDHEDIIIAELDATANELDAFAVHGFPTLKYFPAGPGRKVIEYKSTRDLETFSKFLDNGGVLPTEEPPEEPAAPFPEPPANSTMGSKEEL
# [4] = biological target: T3, Protein disulfide-isomerase A3 (Homo sapiens, UniProt P30101); assay: as §1, with “recombinant PDIA3 (unknown origin)” for “PDIA1 in human U-87 MG cell lysates”
# T3 sequence (P30101 whole entry): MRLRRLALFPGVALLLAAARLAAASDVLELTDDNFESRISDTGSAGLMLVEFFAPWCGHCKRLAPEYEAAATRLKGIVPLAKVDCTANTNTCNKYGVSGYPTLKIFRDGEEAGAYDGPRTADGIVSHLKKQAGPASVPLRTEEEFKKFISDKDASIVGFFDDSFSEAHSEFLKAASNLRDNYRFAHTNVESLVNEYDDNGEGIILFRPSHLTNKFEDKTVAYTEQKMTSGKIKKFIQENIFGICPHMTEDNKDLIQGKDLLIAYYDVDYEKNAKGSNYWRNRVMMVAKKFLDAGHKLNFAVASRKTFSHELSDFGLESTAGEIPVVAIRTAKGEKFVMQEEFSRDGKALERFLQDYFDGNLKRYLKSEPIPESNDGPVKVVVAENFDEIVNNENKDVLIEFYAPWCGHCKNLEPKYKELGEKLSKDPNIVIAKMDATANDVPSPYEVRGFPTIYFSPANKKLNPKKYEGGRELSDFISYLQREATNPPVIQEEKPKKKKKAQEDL
# U-87MG ATCC [5] = assay: Upregulation of CALR gene expression in human U-87 MG cells at 20 uM incubated for 4 hrs followed by Bru addition during last 30 mins of incubation by Trizol reagent based gene sequencing analysis; assay type: functional, cell-based
# U-87MG ATCC [6] = assay: Upregulation of HSPA5 gene expression in human U-87 MG cells at 20 uM incubated for 4 hrs followed by Bru addition during last 30 mins of incubation by Trizol reagent based gene sequencing analysis; assay type: functional, cell-based
# [7] = Effect on total CALR expression in human U-87 MG cells at 20 uM measured after 12 to 48 hrs by Western blot analysis; assay type: ADME, cell-based; settings: u-87mg atcc, time 12-48 hrs
# U-87MG ATCC [8] = assay: Upregulation of SLC7A11 gene expression in human U-87 MG cells at 20 uM incubated for 4 hrs followed by Bru addition during last 30 mins of incubation by Trizol reagent based gene sequencing analysis; assay type: functional, cell-based
# U-87MG ATCC [9] = assay: Upregulation of MYZAP gene expression in human U-87 MG cells at 20 uM incubated for 4 hrs followed by Bru addition during last 30 mins of incubation by Trizol reagent based gene sequencing analysis; assay type: functional, cell-based
# U-87MG ATCC [10] = assay: Upregulation of NQO1 gene expression in human U-87 MG cells at 20 uM incubated for 4 hrs followed by Bru addition during last 30 mins of incubation by Trizol reagent based gene sequencing analysis; assay type: functional, cell-based
inhibition [1],IC50 [2] [nM],inhibition (INH) [3],inhibition (INH) [4],SMILES,Activity (U-87MG ATCC [5]),Activity (U-87MG ATCC [6]),Activity [7],Activity (U-87MG ATCC [8]),Activity (U-87MG ATCC [9]),Activity (U-87MG ATCC [10])
Dose-dependent effect,2900,Dose-dependent effect,Dose-dependent effect,Oc1cc2c(cc1C(c1ccccc1)N1CCCCC1)OCO2 (stereo unspecified),,,,,,
,< 200,,,Oc1c(C(c2ccncc2)N2CCCCC2)ccc2ccoc12 (stereo unspecified),Active,Active,Non-Toxic,Active,Active,Active
